Where two headings read alike, the source gives them in different places.
Columns and labels:
[1] = cited from earlier work
MM.1R cells [2] = test: MTT cytotoxicity assay; type: cell-based, human
RPMI 8226 cells = test: MTT cytotoxicity assay; type: cell-based; details: Homo sapiens, RPMI-8226, 48 h, read-out: IC50 (cytotoxicity, MTT)
[3] = test system: phospho-AKT in CD138+ MM cells; test: Phospho-AKT flow cytometry of patient bone marrow CD138+ MM cells; type: in vivo, human; details: patient 002 CD138+ cells before dosing, 10 μM ex vivo, 30 minutes
MM.1S and MM.1R cells = test: Western blot of signaling pathways; type: cell-based, human; details: for phospho-p70 S6 kinase: MM.1R cells, data not shown; for phosphorylation of AKT, MDM2, and ERK: MM.1S and MM.1R cells, 10 μM
[4] = Prodrug cleavage and preclinical pharmacokinetics; type: in vitro ADME
p110β = details: cited from earlier work
p110γ = details: cited from earlier work
p110δ = details: cited from earlier work
MM.1S cells [5] = test: MTT cytotoxicity assay; details: read-out: IC50 (cytotoxicity, MTT)
[6] = Pharmacokinetics in MM patients, Phase I study of SF1126; details: MM patients given SF1126 infusion, dose levels 90–570 mg/m^2
MM.1S cells [7] = test: Cleaved caspase-3 immunocytochemistry; type: cell-based, human; details: for cells positive for cleaved caspase-3: one hour, non-treated 5.9%
MM.1R cells [8] = test: Cleaved caspase-3 immunocytochemistry; type: cell-based, human
MM.1R xenografts [9] = type: in vivo, mouse
MM.1R xenografts [10] = test: Immunohistochemistry of MM.1R tumors; type: in vivo, mouse; details: 50 mg/kg s.c. 3 times weekly
Method in brief: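 Mice bearing s.c. MM.1R flank xenografts (randomized at 100–125 mm³) got test compound 50 mg/kg s.c. or acidified sterile water vehicle, 3 times weekly for 3 weeks. Frozen 4 μm tumor sections were stained with rat anti-mouse CD31; paraffin 5 μm sections were stained overnight with anti-PCNA (PC10). HRP streptavidin-biotin, hematoxylin counterstain, mouse IgG negative control. PCNA labeling index: % positive nuclei over 500 cells, ten 40x fields; SD, n=8.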

HIF-1α in MM.1R cells = test: Hypoxic HIF-1α stabilization, Western blot; type: cell-based, human; details: 1% oxygen, 4 hours
[11] = test system: HIF-1α in RPMI 8226 cells; test: Hypoxic HIF-1α stabilization, Western blot; type: cell-based, human; details: RPMI 8226, 1% oxygen, 4 hours, 20 and 40 μM
[12] = human, in vivo
[13] = relapsed or refractory MM patients, Phase I

## RADS [SF1326]
[1]
  rate of cleavage to SF1101: same rate as SF1126

## O=c1cc(N2CCOCC2)oc2c(-c3ccccc3)cccc12 [LY294002]
MM.1R cells [2]; Homo sapiens, 48 h, read-out: IC50 (cytotoxicity, MTT)
  IC50: […]
RPMI 8226 cells
  IC50: 5.83 µM
[3]
  endogenous downstream AKT phosphorylation, ex vivo treatment: did not suppress
MM.1S and MM.1R cells
  phospho-p70 S6 kinase: decreased
  phosphorylation of AKT, MDM2, and ERK: significantly decreased
[4]
  plasma half-life: does not have a measurable plasma half-life
p110β
  IC50: […]
p110γ
  IC50: […]
p110δ
  IC50: […]
Solubility
  solubility: only soluble in 100% DMSO
MM.1S cells [5]; Homo sapiens, MM1.S, 48 h
  IC50: 7.17 µM
[6]
  t1/2 of active SF1126 hydrolysis product: […]

## N=C(N)NCCC[C@H](NC(=O)CCC(=O)OC[N+]1(c2cc(=O)c3cccc(-c4ccccc4)c3o2)CCOCC1)C(=O)NCC(=O)N[C@@H](CC(=O)O)C(=O)N[C@@H](CO)C(=O)[O-] [SF1126]
MM.1R cells [2]; read-out: IC50 (cytotoxicity, MTT), 48 hours, sigmoidal dose-response fit
  IC50: 11.7 µM
MM.1S cells [7]; 5 μM
  increase in cleaved caspase-3 over non-treated cells: 1.4 fold
  cells positive for cleaved caspase-3: 8.3%
MM.1S cells [7]; 50 μM
  increase in cleaved caspase-3 over non-treated cells: 1.9 fold
  cells positive for cleaved caspase-3: 11.4%
MM.1R cells [8]; 5 μM
  increase in caspase 3 cleavage: 3 fold
MM.1R cells [8]; 50 μM
  increase in caspase 3 cleavage: 2.7 fold
MM.1R xenografts [9]; 50 mg/kg s.c. 3 times weekly for 3 weeks, by 34 days
  mean tumor volume relative to controls (fold less): approximately eightfold
MM.1R xenografts [9]; mouse, in vivo
  untoward effects in mice: No untoward effects
MM.1R xenografts [10]; controls 25%, n=8, p<0.02
  PCNA-positive proliferating cells (labeling index): 7%
MM.1R xenografts [10]; n=8, p<0.007
  CD31 microvessel density: striking decrease
MM.1S and MM.1R cells
  expression of survivin: not affected
  phospho-p70 S6 kinase: decreased
  phosphorylation of AKT, MDM2, and ERK: significantly decreased
HIF-1α in MM.1R cells
  HIF-1α accumulation under hypoxic conditions: blocked
[11]
  HIF-1α expression under hypoxic conditions: abrogated
[12]
  clearance of SF1126: rapidly cleared post-infusion
[13]
  effect on disease progression: did not appear to modify disease progression
MM.1S cells [5]; MM.1S, 48 hours, sigmoidal dose-response fit
  IC50: 8.89 µM

— paper PMC3832139 (Cancer chemotherapy and pharmacology, 2013)
